Measured values from different studies.
Compare with care: the assays were run in different laboratories.
Target: Serine/threonine-protein kinase 33 (STK33, Homo sapiens, UniProt Q9BYT3)

Structure (SMILES) | assay | setting | quantity | result
CCCOc1ccc(OC)c(F)c1C(=O)c1ccc(C(=O)N[C@@H]2CNC[C@H]2NC(=O)c2ccc3[nH]ncc3c2)cc1 | enzyme activity, inhibitor | 10 µM | remaining activity | 7%
CCS(=O)(=O)c1cc2cc(C[C@@](O)(CC(C)(C)c3ccc(F)cc3C(N)=O)C(F)(F)F)[nH]c2cn1 | cell-free assay, competition with immobilised ligand | 1 µM | remaining binding | 91%
Cn1cnc(Br)c1C1=CN(c2ncnc3[nH]cnc23)CCS1 | enzyme activity, inhibitor, radiometric | 2 µM | inhibition | 78.4%
COc1cc(Cl)c(C(=O)N[C@@H](CN[C@H]2CC[C@@H](N)CC2)Cc2ccc(C#N)cc2)cc1-c1ccc(CN[C@H](C)c2ccc(C)cc2)o1 | enzyme activity, inhibitor | 1 µM | remaining activity | 99%
Cn1nc(C(F)(F)F)cc1-c1cnc(N2CCc3cc(S(=O)(=O)Nc4c(F)cc(Cl)cc4F)cc(N4CCCC4=O)c32)nc1 | cell-free assay, competition with immobilised ligand | 1 µM | remaining binding | 100%
O=C(Nc1cnn(-c2csc(C(=O)NC3COC3)c2)c1)Nc1ccccc1Cl | enzyme activity, inhibitor | 5 µM | remaining activity | 99.3%
Cc1ccc(C(=O)Nc2ccc(CN3CCN(C)CC3)c(C(F)(F)F)c2)cc1C#Cc1cnc2cccnn12 | enzyme activity, inhibitor | 23.5 nM | remaining activity | 96%
Cc1nccc(COC(=O)N2C[C@@H]3[C@@H](CNC(=O)c4ccc5[nH]nnc5c4)[C@@H]3C2)n1 | cell-free assay, competition with immobilised ligand | 1 µM | remaining binding | 93%
Cc1ccc(NC(=O)c2ccc(C)c(C(F)(F)F)c2)cc1C#Cc1nn(C2CCC(O)CC2)c2ncnc(N)c12 (stereo not shown) | cell-free assay | 10 µM | remaining signal | 109%
CC(C)(O)[C@H]1CC[C@H](Nc2ccc3ncc(-c4cccc(C(F)(F)F)c4)n3n2)CC1 | enzyme activity, inhibitor | 1 µM | remaining activity | 40.5%
Cc1ncc([N+](=O)[O-])n1C(=NO)c1ccccc1C(F)(F)F | enzyme activity, inhibitor | 10 µM | inhibition | 11.4%
CN(C)c1ncnc(-c2ccc3nc(Nc4cc(CN5CCN(C(=O)CC(F)(F)F)CC5)ccn4)[nH]c3c2)c1Cl | cell-free assay, competition with immobilised ligand | 1 µM | remaining binding | 100%
Cn1cncc1C1=CN(c2ncnc3[nH]cnc23)CCS1 | enzyme activity, inhibitor, radiometric | 2 µM | inhibition | 80.5%
COc1cc(Nc2cnc(C#N)c(O[C@H](C)CN(C)C)n2)ncc1-c1cnn(C)c1 | enzyme activity, inhibitor, radiometric | 10 µM | remaining activity | 16%
Cn1cc(Cl)c2c(Oc3c(F)cc(Nc4cc(Cl)nc(N)n4)cc3F)ccnc21 | cell-free assay, competition with immobilised ligand | 0.1 µM | remaining binding | 100%
FC(F)(F)Oc1cccc(-c2cnc3ccc(-c4ccncc4)nn23)c1 | enzyme activity, inhibitor, radiometric | 1 µM | activity vs control | 95%
Cn1nc(C(=O)NCc2ccc(C(=O)O)cc2)cc1-c1ccc2[nH]ccc2c1 | cell-free assay, competition with immobilised ligand | 0.1 µM | remaining binding | 87%
CCCS(=O)(=O)Nc1ccc(F)c(C(=O)c2c[nH]c3ncc(-c4ccc(Cl)cc4)cc23)c1F | enzyme activity, inhibitor | 1 µM | inhibition | < 10%
Cc1ccc(Nc2nccc(N(C)c3ccc4c(C)n(C)nc4c3)n2)cc1S(N)(=O)=O | enzyme activity, inhibitor | 0.3 µM | inhibition | -2%
